Screens (PubChem BioAssay)
HIV Rev-RRE inh: inhibitors of HIV-1 Rev-RRE RNA interaction | 97,000 tested, 0.79% active | Rev peptide-RRE RNA binding, FRET | P05866 | inhibition, % at 8 µM;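 active means inhibition above the screen-wide mean plus 3 SD, cut at about 35% in these data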;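 further: 0% = median DMSO wells and 100% = median Neomycin B control wells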
Target sequence (P05866 whole entry, looked up): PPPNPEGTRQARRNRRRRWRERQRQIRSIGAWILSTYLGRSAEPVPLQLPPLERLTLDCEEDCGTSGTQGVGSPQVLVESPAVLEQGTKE
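Test system – labelled RRE RNA duplex and labelled Rev peptide · Reagent – labelled Rev peptide · Doses – one concentration, 8 µM nominal · Incubation – 5 + 15 min at 25 °C · Signal – FRET fluorescence readout · Read-out basis – % inhibition of FRET ratio versus controls · Control set – DMSO wells as 0% and neomycin B wells as 100% inhibition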
LYP act: activators of human LYP (PTPN22) phosphatase. recombinant LYP, DiFMUP fluorescence; 0 = plate median, 100 = signal doubled. activation, % at 2 µM. Q9Y2R2. 96,000 tested, 0.11% active;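 active means activation at 2 µM above a set limit, the mean plus 5 SD, cut at about 37% in these data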
PTPN22 inh 2: blocks human PTPN22 phosphatase activity. AID 640. Q9Y2R2. inhibition, % at 2 µM. 96,000 tested, 0.21% active. recombinant LYP catalytic domain, DiFMUP fluorescence;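 active means inhibition at 2 µM at or above a set limit, the screen mean plus 3 SD, cut at about 24% in these data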;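 further: 0% = DMSO with enzyme and 100% = enzyme fully blocked by orthovanadate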
EphB4 ephrin blk: blocks human EphB4 binding to ephrin-B2; P54760; 97,000 tested, 0.15% active; inhibition, % at 7 µM; EphB4 LBD / TNYL-RAW-Alexa532 peptide, fluorescence polarization; AID 720;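 active means inhibition above the screen-wide mean inhibition plus 3 SD, cut at about 15% in these data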;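 further: 0% = DMSO wells and 100% = excess unlabeled TNYL-RAW peptide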
PTPN22 act conf: confirmation of human LYP phosphatase activators. shares compounds with LYP act. Recombinant LYP, DIFMUP fluorescence, activation; zero set by plate's median compound well. activation, % at 2 µM. 100 tested, under 10 active. AID 1031; call rule not given here
Active calls of the source: *; x = no result shown; [ ] = dose if it differs, or a comment. Only some compounds are listed: those with a hit (about 1.3% of all), similar ones and a draw of the others.

SMILES | HIV Rev-RRE inh | LYP act | PTPN22 inh 2 | EphB4 ephrin blk | PTPN22 act conf
CCc1onc(C)c1C(=O)Nc1cc(C)ccc1OC | 2 | 40* | -44 | -8 | -4
COc1ccc(S(=O)(=O)N2CCCC2C(=O)Nc2nnc(-c3cccnc3)s2)cc1 (configuration not stated) | -1 | -4 | 2 | -6 | x
O=C(CCn1c(=O)oc2ccccc21)NCc1cccs1 | 3 | 13 | -14 | 0 | x
CCOc1cc(S(=O)(=O)NCc2ccccn2)ccc1Cl | -1 | 37* | -39 | -5 | -6
O=C1Nc2ccccc2/C1=C\c1cccn1-c1ccc(OC(F)(F)F)cc1 | 11 | -10 | 12 | -3 | x
Cc1csc(NC(=O)c2sc3nc(-c4cccs4)ccc3c2N)n1 | 102*[fluorescence artefact?] | -5 | 7 | -5 | x
O=C1c2ccccc2C(=O)N1c1n[nH]c(CCc2ccccc2)n1 | 4 | 43* | -49 | 1 | -4
CC1CCN(c2ncnc3nc[nH]c23)CC1 | 3 | 42* | -43 | -7 | -1
CC(=O)N1c2c(cc(Br)cc2S(=O)(=O)NCC2COc3ccccc3O2)CC1C (configuration not stated) | 7 | 38* | -33 | -6 | -3
Cc1cccc2cc3c(N)c(C#N)sc3nc12 | 35 | 6 | -8 | -8 | x
O=c1c(Cc2ccc(Cl)cc2Cl)c(O)ccn1Cc1ccc(Cl)cc1 | 11 | 10 | -13 | 3 | x
CC(=O)Nc1nc(C2COc3ccccc3O2)cs1 (configuration not stated) | 5 | 41* | -38 | -7 | 2
CC1CC(C)CN(CCCNC(=O)Cc2c(C(=O)O)[nH]c3ccccc23)C1 (configuration not stated) | 2 | 12 | -15 | -1 | x
CCN1C(=O)C2C(c3cccc(F)c3)NC(CC)(C(=O)OC)C2C1=O (configuration not stated) | -1 | 42* | -42 | -4 | 7
